{"source": "paper PMC6447450", "about": "(Structure (London, England : 1993), 2019)", "key": {"[1]": {"tested_on": "Bfl-1, Mcl-1, Bcl-xL, Bcl-w, and Bcl-2", "assay": "Yeast-surface display FACS binding to five Bcl-2 family paralogs", "design": "species or system human", "conditions": "for selectivity of Mcl-1 binders among Bcl-2 family paralogs (in words): Mcl-1 versus Bfl-1, Bcl-xL", "in_short": "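Myc-tagged human Mcl-1 (172-327), Bfl-1 (1-151), Bcl-2 (1-217), Bcl-w (1-164) and Bcl-xL (1-209) tested at 1000, 100, 10 and 1 nM on peptide-displaying yeast induced in galactose medium for 20-24 hr at 30 °C. Display detected with anti-HA and bound target with anti-c-myc (15 min, 4 °C), then APC anti-mouse and PE anti-rabbit (15 min, 4 °C, dark). Read-out: FACS median binding signal of expression-positive cells.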"}, "Bfl-1": {"target": "T1, Bfl-1 (Homo sapiens, UniProt Q16548)", "T1 sequence (Q16548 1-151)": "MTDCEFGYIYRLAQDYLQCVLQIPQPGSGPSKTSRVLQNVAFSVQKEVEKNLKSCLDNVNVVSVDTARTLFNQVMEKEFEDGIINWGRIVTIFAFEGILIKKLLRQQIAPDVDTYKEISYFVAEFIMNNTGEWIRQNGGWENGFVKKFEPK", "assay": "Yeast-surface display FACS binding to Bfl-1"}, "Mcl-1": {"target": "Mcl-1 (Homo sapiens, UniProt Q07820)", "sequence (Q07820 172-327)": "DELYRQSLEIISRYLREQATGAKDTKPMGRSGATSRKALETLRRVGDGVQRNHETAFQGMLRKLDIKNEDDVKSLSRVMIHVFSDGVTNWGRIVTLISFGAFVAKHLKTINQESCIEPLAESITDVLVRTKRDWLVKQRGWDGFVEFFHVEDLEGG", "assay": "Yeast-surface display FACS binding to Mcl-1"}}, "note": "“Also recorded” adds a separate entry of the source."}
{"substance": "-QWVREIAAGLRRAADDVNAQVER [FS2, reference compound]", "values": [{"measurement": "selectivity for Bfl-1", "setting": "[1]; Bfl-1 versus Mcl-1, Bcl-xL, yeast-surface display", "result": "> 100", "unit": "fold"}]}
{"substance": "-SYIDKIADLIDKVVEEINSKLE- [dF6]", "values": [{"measurement": "binding to target Bfl-1 (in words)", "setting": "Bfl-1", "result": "did not bind to their targets with high affinity; also recorded: did not bind tightly to Bfl-1"}]}
{"substance": "APKEKEVAETLRKIGEEINEALK- [dM1]", "values": [{"measurement": "selectivity of Mcl-1 binders among Bcl-2 family paralogs (in words)", "setting": "[1]; yeast-surface display", "result": "selective"}]}
{"substance": "APKEKEVARTLIKIGEEINEALK- [dM5]", "values": [{"measurement": "selectivity of Mcl-1 binders among Bcl-2 family paralogs (in words)", "setting": "[1]; yeast-surface display", "result": "selective"}]}
{"substance": "APYLEQVARTLLHIGMEINEALR- [dM6]", "values": [{"measurement": "binding to target Mcl-1 (in words)", "setting": "Mcl-1", "result": "did not bind to their targets with high affinity"}, {"measurement": "binding to Bcl-2 family members (in words)", "setting": "[1]; yeast-surface display FACS, Bfl-1, Mcl-1, Bcl-xL", "result": "not binding to any of the Bcl-2 family members we tested"}]}
